According to ChEMBL document CHEMBL1821722, “Design, synthesis and biological evaluation of novel desmuramyldipeptide analogs” (Eur J Med Chem, 2011):
Calls of active or inactive are those of the source. No cut-off for these calls is given here.

Legend:
THP-1 [1] = assay: Immunomodulatory effect in human THP1 cells assessed as increase in LPS-induced TNF-alpha release at 20.2 uM after 24 hrs by sandwich ELISA relative to LPS; format: functional
Summary of the method: (§1)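 THP-1 cells at 10⁶ cells/ml in RPMI 1640 with 10% heat-inactivated FCS. Co-incubated 24 h with compound (0.2–200 µM) plus E. coli 0127:B8 LPS 1 ng/ml, DMSO vehicle ≤0.2% final. TNF-α in supernatant expressed as % of LPS-induced release, mean ± SD of 6 samples.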

THP-1 [2] = assay: Cytotoxicity against human THP1 cells assessed as LDH release at 20.2 uM; format: cell-based; details: thp-1, 20.2 µM
Summary of the method: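 LDH leakage into the medium used as the cytotoxicity read-out, taken at the highest concentration tested.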

PBMC [3] = assay: Cytotoxicity against human PBMC assessed as LDH release at 20.2 uM; format: cell-based
THP-1 [4] = assay: Toxicity in human THP1 cells assessed TNF-alpha release at 20.2 uM after 24 hrs by sandwich ELISA; format: cell-based; details: thp-1, 24 h
Summary of the method: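 THP-1 in supplemented RPMI 1640 co-incubated 24 h with 20.2 µM compound and 1 ng/ml LPS, DMSO ≤0.2%. TNF-α release expressed as % of the LPS-only response, mean ± SD of 6 samples, Mann-Whitney U test.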

PBMC [5] = assay: Immunomodulatory effect in human PBMC cells assessed as increase in LPS-induced TNF-alpha release at 20.2 uM after 24 hrs by sandwich ELISA; format: functional, cell-based
PBMC [6] = assay: Immunomodulatory effect in human PBMC cells assessed as increase in LPS-induced TNFalpha release at 20.2 uM after 18 hrs by flow cytometry analysis relative to LPS; format: functional
Summary of the method: (§2)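 Human PBMC isolated from healthy-donor buffy coats on a Ficoll-Paque gradient. Cultured in RPMI 1640 with 10% heat-inactivated FCS, 2 mM L-glutamine and 50 µM 2-mercaptoethanol. 0.5 × 10⁶ cells exposed to 20.2 µM compound plus 10 ng/ml LPS, DMSO ≤0.1%, for 18 h at 37 °C in 5% CO₂. Supernatant cytokines measured by flow cytometric bead assay. Values are % of LPS alone, mean ± SD of 4 samples, two donors.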

PBMC [7] = assay: Immunomodulatory effect in human PBMC cells assessed as increase in LPS-induced IL-10 release at 20.2 uM after 18 hrs by flow cytometry analysis relative to LPS; format: functional; summary of the method: as §2
PBMC [8] = assay: Immunomodulatory effect in human PBMC cells assessed as increase in LPS-induced IL-6 release at 20.2 uM after 18 hrs by flow cytometry analysis relative to LPS; format: functional; summary of the method: as §2
PBMC [9] = assay: Immunomodulatory effect in human PBMC cells assessed as LPS-induced IL1-beta release at 20.2 uM after 18 hrs by flow cytometry analysis relative to LPS; format: functional; summary of the method: as §2
PBMC [10] = assay: Immunomodulatory effect in human PBMC cells assessed as increase in LPS-induced IL-8a release at 20.2 uM after 18 hrs by flow cytometry analysis relative to LPS; format: functional; summary of the method: as §2
PBMC [11] = assay: Immunostimulatory effect in human PBMC cells assessed as increase in […]/ionomycin-induce TNFalpha release at 20.2 uM after 18 hrs by flow cytometry analysis relative to PMA and ionomycin; format: functional
Summary of the method: (§3)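 PBMC prepared from donor buffy coat on Ficoll-Paque and kept in supplemented RPMI 1640. Cells (0.5 × 10⁶) given 20.2 µM compound with PMA 3.33 ng/ml and ionomycin 500 nM (final) for 18 h at 37 °C, 5% CO₂. Supernatant IL-1β, IL-6, IL-8, IL-10 and TNF-α read by flow cytometry. Expressed relative to PMA/ionomycin alone, mean ± SD of 4 samples, two donors.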

PBMC [12] = assay: Immunostimulatory effect in human PBMC cells assessed as increase in […]/ionomycin-induce IL-10 release at 20.2 uM after 18 hrs by flow cytometry analysis relative to PMA and ionomycin; format: functional; summary of the method: as §3
PBMC [13] = assay: Immunostimulatory effect in human PBMC cells assessed as increase in […]/ionomycin-induce IL-6 release at 20.2 uM after 18 hrs by flow cytometry analysis relative to PMA and ionomycin; format: functional; summary of the method: as §3
PBMC [14] = assay: Immunostimulatory effect in human PBMC cells assessed as increase in […]/ionomycin-induce IL1-beta release at 20.2 uM after 18 hrs by flow cytometry analysis relative to PMA and ionomycin; format: functional; summary of the method: as §3
PBMC [15] = assay: Immunostimulatory effect in human PBMC cells assessed as increase in […]/ionomycin-induce IL-8a release at 20.2 uM after 18 hrs by flow cytometry analysis relative to PMA and ionomycin; format: functional; summary of the method: as §3
PBMC [16] = assay: Immunomodulatory effect in human PBMC cells assessed as decrease in LPS-induced IL-8a release at 20.2 uM after 18 hrs by flow cytometry analysis relative to LPS; format: functional; design: scale not given: the % may be the effect or the level left; summary of the method: as §2
PBMC [17] = assay: Immunomodulatory effect in human PBMC cells assessed as decrease in LPS-induced IL-10 release at 20.2 uM after 18 hrs by flow cytometry analysis relative to LPS; format: functional; design: scale not given: the % may be the effect or the level left; summary of the method: as §2
PBMC [18] = assay: Immunomodulatory effect in human PBMC cells assessed as decrease in LPS-induced IL-6 release at 20.2 uM after 18 hrs by flow cytometry analysis relative to LPS; format: functional; design: scale not given: the % may be the effect or the level left; summary of the method: as §2
THP-1 [19] = assay: Immunomodulatory effect in human THP1 cells assessed as increase in LPS-induced TNF-alpha release at 0.2 uM after 24 hrs by sandwich ELISA relative to LPS; format: functional; summary of the method: as §1
THP-1 [20] = assay: Immunomodulatory effect in human THP1 cells assessed as increase in LPS-induced TNF-alpha release at 2 uM after 24 hrs by sandwich ELISA relative to LPS; format: functional; summary of the method: as §1
THP-1 [21] = assay: Immunomodulatory effect in human THP1 cells assessed as increase in LPS-induced TNF-alpha release at 200 uM after 24 hrs by sandwich ELISA relative to LPS; format: functional; summary of the method: as §1
THP-1 [22] = assay: Immunomodulatory effect in human THP1 cells assessed as increase in LPS-induced TNF-alpha release after 24 hrs by sandwich ELISA relative to LPS; format: functional, cell-based; summary of the method: as §1

| SMILES | Activity (THP-1 [1]) [%] | Activity (THP-1 [2]) | Activity (PBMC [3]) | Activity (THP-1 [4]) | Activity (PBMC [6]) [%] | Activity (PBMC [7]) [%] | Activity (PBMC [8]) [%] | Activity (PBMC [9]) [%] | Activity (PBMC [10]) [%] | Activity (PBMC [11]) [%] | Activity (PBMC [12]) [%] | Activity (PBMC [13]) [%] | Activity (PBMC [14]) [%] | Activity (PBMC [15]) [%] | further results |
| --- | --- | --- | --- | --- | --- | --- | --- | --- | --- | --- | --- | --- | --- | --- | --- |
| C[C@@H](NC(=O)CCCCN1C(=O)c2ccccc2S1(=O)=O)C(=O)N[C@@H](CCC(=O)O)C(N)=O | 91 | Non-toxic | Non-toxic | Non-toxic | – | – | – | – | – | – | – | – | – | – | – |
| C[C@H](NC(=O)CCNC(=O)c1cc2ccccc2[nH]1)c1noc(CCC(=O)O)n1 | 113.4 | Non-toxic | Non-toxic | Non-toxic | – | – | – | – | – | – | – | – | – | – | – |
| CC(=O)N[C@@H]1[C@@H](O[C@H](C)C(=O)N[C@@H](C)C(=O)N[C@@H](CCC(=O)O)C(N)=O)[C@H](O)[C@@H](CO)O[C@H]1O | – | – | – | – | – | – | – | – | – | – | – | – | – | – | Activity (PBMC [5]): Active |
| C[C@H](NC(=O)CCCCN1C(=O)c2ccccc2S1(=O)=O)C(=O)N[C@H](CCC(=O)O)C(N)=O | 114 | Non-toxic | Non-toxic | Non-toxic | 108.5 | 98 | 109 | 106 | 97.5 | 96 | 84.5 | 81 | 91.5 | 103 | – |
| CCCCOC(=O)[C@@H](CCC(N)=O)NC(=O)[C@H](C)NC(=O)[C@@H](C)O[C@H]1[C@H](O)[C@@H](CO)OC(O)[C@@H]1NC(C)=O (stereo partly drawn) [MURABUTIDE] | 182.6 | Non-toxic | Non-toxic | Non-toxic | 696.5 | 559 | 594.5 | 416.5 | 107 | 332.5 | 158.5 | 439.5 | 2964.5 | 152 | – |
| C[C@H](NC(=O)COCCN1C(=O)c2ccccc2S1(=O)=O)C(=O)N[C@H](CCC(=O)O)C(N)=O | 114.3 | Non-toxic | Non-toxic | Non-toxic | 104.5 | 84.5 | 95.5 | 95.5 | – | 83.5 | 89.5 | 63.5 | 122 | 110.5 | Activity (PBMC [16]): 96.5% |
| C[C@H](NC(=O)COCCN1C(=O)c2ccccc2S1(=O)=O)C(=O)N[C@H](CCC(=O)O)C(=O)O | 117 | Non-toxic | Non-toxic | Non-toxic | 104 | – | – | 85 | – | 124 | 116 | 91 | 112 | 104 | Activity (PBMC [17]): 65.5%; Activity (PBMC [18]): 86%; Activity (PBMC [16]): 89.5% |
| C[C@H](NC(=O)C1=C2c3ccccc3S(=O)(=O)N2CCC1)C(=O)N[C@H](CCC(=O)O)C(N)=O | 120.2 | Non-toxic | Non-toxic | Non-toxic | 115 | 94 | 103.5 | 94 | 98.5 | 105.5 | 88.5 | 74 | 88 | 103 | Activity (THP-1 [19]): 90.3%; Activity (THP-1 [20]): 92.5%; Activity (THP-1 [21]): 204.3%; Activity (THP-1 [22]): Dose-dependent effect |
| C[C@H](NC(=O)CCCCN1C(=O)c2ccccc2S1(=O)=O)C(=O)N[C@@H](CCC(=O)O)C(N)=O | 119.3 | Non-toxic | Non-toxic | Non-toxic | – | – | – | – | – | – | – | – | – | – | – |
| C[C@H](NC(=O)C1=C2c3ccccc3S(=O)(=O)N2CCC1)C(=O)N[C@H](CCC(=O)O)C(=O)O | 113.3 | Non-toxic | Non-toxic | Non-toxic | – | – | – | – | – | – | – | – | – | – | – |
| C[C@H](NC(=O)C1CCCN2C1c1ccccc1S2(=O)=O)C(=O)N[C@H](CCC(=O)O)C(=O)O (stereo partly drawn) | 110.5 | Non-toxic | Non-toxic | Non-toxic | – | – | – | – | – | – | – | – | – | – | – |
| CCOC(=O)CC[C@@H](NC(=O)[C@H](C)NC(=O)C1=C2c3ccccc3S(=O)(=O)N2CCC1)C(N)=O | 122 | Non-toxic | Non-toxic | Non-toxic | 122.5 | 105.5 | 120 | 95 | 94.5 | 142 | 82.5 | 139.5 | 406 | 134 | – |
| C[C@@H](NC(=O)CCCCN1C(=O)c2ccccc2S1(=O)=O)C(=O)N[C@H](CCC(=O)O)C(N)=O | 115.3 | Non-toxic | Non-toxic | Non-toxic | – | – | – | – | – | – | – | – | – | – | – |
